The text below walks through data of article PMC7116037 (Structure (London, England : 1993), 2020).

The Kd is the constant that tells how readily two partners part at equilibrium. Read a low Kd as tighter binding.

In assay [1] the test system is truncated version of βarr2. Kind of assay: HDX-MS profile of truncated βarr2 upon co-incubation with C7pp. Conditions: truncated βarr2 lacking residues 357–410; data not shown. Set-up: species or system Rattus norvegicus.
The target in assay [2] is rat βarr2 (Rattus norvegicus, UniProt P29067). Kind of assay: Isothermal titration calorimetry of C7pp binding to full-length βarr2. Conditions: 298 K, 20 mM Tris-HCl pH 8.0, 200 mM NaCl. Put shortly: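 Rat βarr2 (1–410 WT), expressed in E. coli BL21(DE3)pLysS, in 20 mM Tris-HCl pH 8.0, 200 mM NaCl at 100 μM or 30 μM in the cell, degassed at 295 K. Titration at 298 K: 2.5 μL of C7pp ([…] syringe solution) injected every 200 s with gentle stirring. Binding constant and stoichiometry fitted from the titration curve; n = 3 independent experiments.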
rat βarr2, sequence (P29067 whole entry): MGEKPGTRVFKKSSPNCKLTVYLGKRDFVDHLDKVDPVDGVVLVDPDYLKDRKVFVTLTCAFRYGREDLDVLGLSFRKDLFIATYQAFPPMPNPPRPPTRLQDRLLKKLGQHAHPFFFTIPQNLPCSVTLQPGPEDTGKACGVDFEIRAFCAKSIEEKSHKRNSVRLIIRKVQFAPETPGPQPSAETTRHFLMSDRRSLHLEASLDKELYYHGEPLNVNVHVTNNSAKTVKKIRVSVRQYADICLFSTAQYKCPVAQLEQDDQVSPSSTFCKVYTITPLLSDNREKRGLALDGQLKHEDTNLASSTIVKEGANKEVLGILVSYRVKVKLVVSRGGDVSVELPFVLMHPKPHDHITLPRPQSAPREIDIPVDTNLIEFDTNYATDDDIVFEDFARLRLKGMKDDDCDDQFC
(ITC needs no label: the signal is the heat of the interaction.)

Assay [3] relates to βarr2. Briefly: HDX-MS profile of βarr2 upon C7pp binding. Details: species or system Rattus norvegicus. The conditions noted are these: 100 μM βarr2, 500 μM peptide, 1 h at room temperature.
The target in assay [4] is Rattus norvegicus wild-type β-arrestin 2 (βarr2 1-410) (Rattus norvegicus) (UniProt P29067). Kind of assay: ITC.
Rattus norvegicus wild-type β-arrestin 2 (βarr2 1-410) (Rattus norvegicus), sequence (P29067 whole entry): as above

Where a SMILES comes first, the peptide text is derived from it. [ ]: non-standard residue; d: D form. pT = C[C@@H](OP(=O)(O)O)[C@H](N)C(=O)O; pS = N[C@@H](COP(=O)(O)O)C(=O)O

Consider `CC[C@H](C)[C@H](N)C(=O)N[C@@H](Cc1ccccc1)C(=O)N[C@@H](CCCCN)C(=O)N[C@@H](Cc1ccc(O)cc1)C(=O)N[C@@H](COP(=O)(O)O)C(=O)N[C@@H](C)C(=O)N[C@@H](CCCCN)C(=O)N[C@H](C(=O)NCC(=O)N[C@@H](CC(C)C)C(=O)N[C@H](C(=O)N[C@@H](CCCCN)C(=O)N[C@@H](CC(C)C)C(=O)N[C@H](C(=O)N[C@@H](CC(=O)O)C(=O)O)[C@@H](C)CC)[C@@H](C)OP(=O)(O)O)[C@@H](C)OP(=O)(O)O` [C7pp] (H-IFKY[pS]AK[pT]GL[pT]KLID-OH; N-terminus and C-terminus assumed), for which the “HDX profile of truncated βarr2 upon co-incubation” value in assay [1] is “did not change upon co-incubation with C7pp”. For the same compound, the “binding behaviour (ITC)” value in assay [2] is “monophasic binding with βarr2”. Further, in assay [3], the “HDX-MS: helix formation in the finger loop” value is “did not indicate a helix formation in the finger loop”.
In the case of CXCR7 phosphopeptide (C7pp), the Kd in assay [4] amounted to 3.08 µM.
